Structures are written as SMILES.

Test [1] in a line: Hepatoprotective activity in human HepG2 cells assessed as inhibition of paracetamol-induced cell damage at 10 uM preincubated for 1 hr followed by paracetamol addition measured after 24 hrs by MTT assay relative to control. The format is functional. The method, boiled down: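 HepG2 cells damaged with paracetamol, test agents at 10 μM, with bicyclol (10 μM) as the positive control. Viability was read by MTT colorimetric assay and expressed as % of normal, and inhibition as % of paracetamol control. Values are mean ± SD, n = 3 (normal and control wells n = 6).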
For orientation: Tetrazolium assays rely on reduction of a dye to a coloured formazan, in cell work by metabolically active cells.

The nature of test [2]: Neuroprotective activity against glutamate-induced toxicity in human SK-N-SH cells assessed as cell viability at 10 uM after 24 hrs by MTT assay (reference value: 61.9 +/- 0.9%). The format is functional. As to conditions: read-out: Activity.
The nature of test [3]: Cytotoxicity against human HCT8 cells at 10^-5 M by MTT assay relative to control. The class given is functional. The conditions noted are these: HCT-8.
The nature of test [4]: Cytotoxicity against human A549 cells at 10^-5 M by MTT assay relative to control. The format is functional.
Test [5] can be described thus: Cytotoxicity against human Bel7402 cells at 10^-5 M by MTT assay relative to control. The format is functional. As to conditions: Bel-7402.
The target in test [6] is Sodium-dependent dopamine transporter (Homo sapiens, UniProt Q01959). Briefly: Inhibition of dopamine transporter (unknown origin) assessed as suppression of synaptosomal uptake of dopamine.
Sequence of Sodium-dependent dopamine transporter (Q01959 whole entry): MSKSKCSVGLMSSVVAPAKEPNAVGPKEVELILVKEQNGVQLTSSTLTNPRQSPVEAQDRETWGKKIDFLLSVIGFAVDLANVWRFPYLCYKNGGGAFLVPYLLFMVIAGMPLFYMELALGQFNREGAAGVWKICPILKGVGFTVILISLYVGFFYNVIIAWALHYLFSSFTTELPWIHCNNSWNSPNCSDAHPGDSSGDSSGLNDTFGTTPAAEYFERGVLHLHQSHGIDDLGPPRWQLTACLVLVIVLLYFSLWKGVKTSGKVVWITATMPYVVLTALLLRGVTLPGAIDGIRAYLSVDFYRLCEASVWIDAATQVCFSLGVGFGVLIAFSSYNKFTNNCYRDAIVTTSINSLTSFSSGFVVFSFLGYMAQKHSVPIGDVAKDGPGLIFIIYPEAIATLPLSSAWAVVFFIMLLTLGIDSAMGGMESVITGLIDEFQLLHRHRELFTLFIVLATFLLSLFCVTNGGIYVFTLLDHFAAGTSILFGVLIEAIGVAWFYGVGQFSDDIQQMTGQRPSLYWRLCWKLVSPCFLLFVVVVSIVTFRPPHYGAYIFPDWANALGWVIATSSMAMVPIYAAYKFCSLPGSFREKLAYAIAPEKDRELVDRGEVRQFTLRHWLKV
Test [7] in a line: Inhibition of GABA transporter (unknown origin) assessed as suppression of synaptosomal uptake of GABA. Set-up: species or system Homo sapiens.
In test [8] the target is Sodium-dependent noradrenaline transporter (Homo sapiens, UniProt P23975). Briefly: Inhibition of norepinephrine transporter (unknown origin) assessed as suppression of synaptosomal uptake of norepinephrine.
Sequence of Sodium-dependent noradrenaline transporter (P23975 whole entry): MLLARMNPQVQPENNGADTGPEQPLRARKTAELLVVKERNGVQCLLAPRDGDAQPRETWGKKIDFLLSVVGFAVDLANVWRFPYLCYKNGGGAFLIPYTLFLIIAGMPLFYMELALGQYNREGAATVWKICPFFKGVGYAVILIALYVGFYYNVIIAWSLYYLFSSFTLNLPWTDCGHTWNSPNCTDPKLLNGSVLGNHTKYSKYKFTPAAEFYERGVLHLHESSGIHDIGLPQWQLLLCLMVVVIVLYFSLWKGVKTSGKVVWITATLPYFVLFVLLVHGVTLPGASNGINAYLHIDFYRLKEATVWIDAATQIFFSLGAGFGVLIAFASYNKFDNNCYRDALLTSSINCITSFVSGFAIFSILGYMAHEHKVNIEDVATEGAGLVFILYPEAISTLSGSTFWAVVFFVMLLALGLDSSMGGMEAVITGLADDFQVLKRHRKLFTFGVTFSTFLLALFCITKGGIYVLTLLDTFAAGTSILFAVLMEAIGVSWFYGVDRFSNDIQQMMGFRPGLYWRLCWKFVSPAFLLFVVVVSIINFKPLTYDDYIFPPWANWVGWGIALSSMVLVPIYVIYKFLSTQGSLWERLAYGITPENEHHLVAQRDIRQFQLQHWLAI
A short description of test [9]: Inhibition of glutamate transporter (unknown origin) assessed as suppression of synaptosomal uptake of L-glutamate. Set-up: species or system Homo sapiens.
Test [10] concerns the target Sodium-dependent serotonin transporter (Homo sapiens, UniProt P31645). The test can be described thus: Inhibition of serotonin transporter (unknown origin) assessed as suppression of synaptosomal uptake of serotonin.

Sequence of Sodium-dependent serotonin transporter (P31645 whole entry): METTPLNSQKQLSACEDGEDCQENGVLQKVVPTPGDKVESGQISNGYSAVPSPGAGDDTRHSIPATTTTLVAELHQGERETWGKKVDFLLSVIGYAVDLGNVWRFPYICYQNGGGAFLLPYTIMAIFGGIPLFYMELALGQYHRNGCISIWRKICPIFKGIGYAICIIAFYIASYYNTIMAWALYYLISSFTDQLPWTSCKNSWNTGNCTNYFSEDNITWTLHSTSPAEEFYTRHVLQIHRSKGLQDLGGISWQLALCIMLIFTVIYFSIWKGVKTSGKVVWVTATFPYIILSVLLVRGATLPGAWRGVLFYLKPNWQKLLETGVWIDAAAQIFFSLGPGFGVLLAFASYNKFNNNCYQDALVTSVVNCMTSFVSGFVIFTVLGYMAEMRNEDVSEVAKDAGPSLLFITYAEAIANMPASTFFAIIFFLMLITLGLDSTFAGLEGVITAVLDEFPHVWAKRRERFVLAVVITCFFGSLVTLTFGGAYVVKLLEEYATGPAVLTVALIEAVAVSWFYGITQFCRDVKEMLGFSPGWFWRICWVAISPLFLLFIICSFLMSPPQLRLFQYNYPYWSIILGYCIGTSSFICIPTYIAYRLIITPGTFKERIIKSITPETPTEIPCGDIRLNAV

As usually defined, the inhibition is the drop in the measured response relative to a control, in per cent. In the case of `CC(C)=CC[C@H]1C[C@@]2(CC=C(C)C)C(=O)[C@](C(=O)c3ccccc3)(C(=O)C3=C2O[C@@H](C(C)(C)O)C3)[C@]1(C)CCCC(C)C`, in test [1], the inhibition at 10 µM is 10.3%.
With `CC[C@H](C)C(=O)C12C(=O)[C@]3(CC=C(C)C)O[C@@]1(O)C(C)(C[C@H](CC=C(C)C)[C@@]2(C)CCC=C(C)C)C3=O` (some centres not stated), the viability at 10 µM in test [2] stood at 72.1%. In addition, the inhibition at 10 µM was -25.9% in [3], 36.7% in [1], 19% in test [4] and -3.16% in [5].
Regarding `CC(C)=CCC[C@]1(C)C[C@H](CC=C(C)C)[C@](C)(O)C(=O)[C@H]1C(=O)C(C)C`, the inhibition at 10 µM in [3] is -25.7%; in [4], 17.2%; in test [5] it was 14.7%.
For the molecule `CC(C)=CC[C@H]1C[C@@]2(C)C(=O)[C@](C(=O)c3ccccc3)(C(=O)C3=C2O[C@H](C(C)(C)O)C3)[C@]1(C)CCCC(C)C`, the viability at 10 µM in [2] amounted to 83%.
Regarding `CC(C)=CC[C@H]1CC(C)=C2OC(C)(C)[C@@H]3CC[C@@]1(C)[C@]23C(=O)C(C)C`, in test [1], the inhibition at 10 µM is 15.9%.
With `CC[C@H](C)C(=O)[C@@H]1C(=O)[C@@](C)(O)[C@@H](CC=C(C)C)C[C@@]1(C)CCC=C(C)C`, the inhibition at 10 µM in [3] is -24.4%; in test [1] it was 30.5%; in test [4] it was -13.6%; in test [5], 3.31%.
The term IC50 denotes the point on the concentration scale where inhibition reaches its midpoint. For the molecule `CC(C)=CCC[C@]1(C)[C@@H](CC=C(C)C)C[C@]2(CC=C(C)C)C(=O)C(CC=C(C)C)=C(O)[C@@]1(C(=O)C(C)C)C2=O`, the IC50 in [6], in test [7], in test [8] and in [9] was 2000 nM each time.
Take `Oc1ccc(/C=C/c2cc(O)cc(O)c2)cc1` [RESVERATROL]: the viability at 10 µM in test [2] is 72.6%.
In the case of `CC(C)=CCC[C@]1(C)[C@@H](CC=C(C)C)CC2(CC=C(C)C)C(=O)[C@@]3(CC=C(C)C)O[C@]2(O)[C@]1(C(=O)C(C)C)C3=O` (some centres not stated), in test [1], the inhibition at 10 µM came to 14%.
For the molecule `CC(C)=CC[C@H]1C[C@]2(CC=C(C)C)C(=O)C(C(=O)c3ccccc3)=C3O[C@H](C(C)(C)O)C[C@]3(C2=O)C1(C)C`, the viability at 10 µM in test [2] is 73.5%. Also, the inhibition at 10 µM was found to be 3.04% in [3], 10.7% in test [4] and 1.05% in [5].
Turning to `CC(C)=CCC1=C2O[C@@H](C(C)(C)O)CC[C@]3(C)[C@@H](CC=C(C)C)C[C@](C)(C1=O)C(=O)[C@]23C(=O)C(C)C`, the inhibition at 10 µM was -37.1% in test [3], 6.1% in [1], 0.36% in [4] and 19.4% in test [5].
As for `CC(C)=CCC[C@]1(C)[C@@H](CC=C(C)C)CC2(C)C(=O)[C@@]3(CC=C(C)C)O[C@]2(O)[C@]1(C(=O)C(C)C)C3=O` (some centres not stated), the inhibition at 10 µM in test [1] came to 25.8%.
With `C=C(C)[C@@H]1C[C@@]23C[C@@H](CC=C(C)C)C(C)(C)[C@@](CC=C(C)C)(C(=O)C(C(=O)c4ccccc4)=C2O1)C3=O`, the viability at 10 µM in [2] was determined as 73.1%. For the same molecule, the inhibition at 10 µM was -29.7% in test [3], 6.64% in test [4] and -0.2% in test [5].
For the molecule `CC(C)=CC[C@@]12C[C@H]3[C@@H](C=C(C)C)[C@@](C(=O)c4ccccc4)(C1=O)C(=O)[C@@](CC=C(C)C)(C2=O)C3(C)C` [HYPERIBONE K], the viability at 10 µM in test [2] was determined as 73.1%. In test [1], the inhibition at 10 µM came to 49%.
As to `CC(C)=CC[C@H]1C[C@@]2(C)C(=O)[C@](C(=O)C(C)C)(C(=O)C3=C2O[C@@H](C(C)(C)O)C3)[C@]1(C)CCCC(C)C`, the inhibition at 10 µM in test [1] came to 23.3%.
On to `CC(C)=CCC1=C2OCC[C@@]23C[C@H](CC=C(C)C)C(C)(C)[C@@](C(=O)c2ccccc2)(C1=O)C3=O`, for which the values for the inhibition at 10 µM in test [3], in test [4] and in [5] were 14.4%, 1.46% and -1.32%, respectively.
With `CC[C@@H](C)C(=O)[C@]12C(=O)[C@]3(C)C[C@H](CC=C(C)C)[C@@]1(C)CC[C@H](C(C)(C)O)OC2=C(CC=C(C)C)C3=O`, the viability at 10 µM in test [2] stood at 70.8%. The inhibition at 10 µM in [3] is -41.2%; in test [1], 24.9%; in test [4], 8.65%; in test [5], 8.64%.
On to `CC(C)=CCC1=C2O[C@@H](C(C)(C)OO)C[C@@]23C[C@H](CC=C(C)C)C(C)(C)[C@@](C(=O)c2ccccc2)(C1=O)C3=O`, for which the inhibition at 10 µM in test [3] was -32.2%; in test [4], 14.6%; in test [5], 18.4%.
Turning to `CCC(C)C(=O)[C@]12C(=O)[C@](CC=C(C)C)(C[C@H](CC=C(C)C)[C@@]1(C)CCC=C(C)C)C(=O)C(CC=C(C)C)=C2O` (some centres not stated) [ADHYPERFORIN], the IC50 in test [6], in [10] and in test [8] was 2000 nM in each case.
With `CC(C)=CC[C@H]1C[C@@]2(C)C(=O)[C@](C(=O)C(C)C)(C(=O)C3=C2O[C@H](C(C)(C)O)C3)[C@]1(C)CCCC(C)C`, the viability at 10 µM in test [2] amounted to 71.6%.
Still for that read-out and setting: the result for `CC(C)=CC[C@H]1C[C@]2(C)C(=O)C3=C(O[C@H](C(C)(C)O)C3)[C@@](C(=O)C(C)C)(C2=O)[C@]1(C)CCCC(C)C` reads 75.4%.
Consider `COC(=O)c1cc(OC)c2c(c1-c1c(CO)cc(OC)c3c1OCO3)OCO2` [BICYCLOL], for which the inhibition at 10 µM in test [1] was 19.5%.
Consider `O=c1[nH]cc(F)c(=O)[nH]1` [FLUOROURACIL], for which the figures for the inhibition at 10 µM in [3], in [4] and in [5] were 70.4%, 68.3% and 70.6%, respectively.

The values above are taken from ChEMBL document CHEMBL3856218, “Polycyclic Polyprenylated Acylphloroglucinol Congeners from Hypericum scabrum” (J Nat Prod, 2016).
